ChEMBL document CHEMBL4689842, “EUbOPEN Chemogenomics Library wave 1” (2021)
“And” between values parts separate entries of the source, which are not always exact repeats. Identical values can stand only once.

Test system: HEK-293T
Assay: Multiplex assay against HEK293T
Type: toxicity, cell-based
Conditions: human
How it was run: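 Per cents of healthy-nucleus cells form the tubulin, mitochondrial-mass and membrane-permeability phenotype values. Live cells were stained at seeding with Hoechst33342, BioTracker Green Microtubule Cytoskeleton Dye, MitoTracker Red and Annexin V Alexa Fluor 680. After compound addition they were imaged on a CQ1 microscope at 37°C and 5% CO2, and CellPathfinder machine-learning gating split them into Hoechst high-intensity objects or normal cells, normal cells into healthy, pyknosed or fragmented nuclei, and pyknosed cells into mitotic or apoptotic.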

[1] = 12 h, 1 µM, compound concentration 1 uM, replicate 1
[2] = 12 h, 1 µM, compound concentration 1 uM, replicate 2
[3] = 12 h, 10 µM, compound concentration 10 uM, replicate 1
[4] = 12 h, 10 µM, compound concentration 10 uM, replicate 2
[5] = 24 h, 1 µM, compound concentration 1 uM, replicate 1
[6] = 24 h, 1 µM, compound concentration 1 uM, replicate 2
[7] = 24 h, 10 µM, compound concentration 10 uM, replicate 1
[8] = 24 h, 10 µM, compound concentration 10 uM, replicate 2

Q: How did the “Population Apoptotic (%)” value [1] turn out when `CCC1=C[C@@H]2C[N@](C1)Cc1c([nH]c3ccccc13)[C@@](C(=O)OC)(c1cc3c(cc1OC)N(C)[C@H]1[C@@](O)(C(=O)OC)[C@H](OC(C)=O)[C@]4(CC)C=CCN5CC[C@]31[C@@H]54)C2.O=C(O)C(O)C(O)C(=O)O.O=C(O)C(O)C(O)C(=O)O` [VINORELBINE TARTRATE] was run?
A: 25% and 14%

Q: What about the “Population Fragmented Nuclei (%)” value [1] of the same compound?
A: 25% and 16%

Q: And the “Population Healthy Nuclei (%)” value [1]?
A: 32% and 48%

Q: And the “Population Hoechst High Intensity Objects (%)” value [1]?
A: 18% and 15%

Q: What about the “Population Mitochondria Different-Phenotype (%)” value [1] of the same compound?
A: 18% and 9%

Q: What about the “Population Mitotic Cells (%)” value [1] of the same compound?
A: 75% and 85%

Q: What about the “Population Normal (%)” value [1] of the same compound?
A: 81% and 84%

Q: And the “Population Pyknosed Nuclei (%)” value [1]?
A: 41% and 35%

Q: What about the “Total Cell Count” value [1] of the same compound?
A: 502 and 565

Q: And the “Population Apoptotic (%)” value [2]?
A: 17% and 8%

Q: And the “Population Fragmented Nuclei (%)” value [2]?
A: 3% and 4%

Q: And the “Population Healthy Nuclei (%)” value [2]?
A: 57% and 63%

Q: And the “Population Hoechst High Intensity Objects (%)” value [2]?
A: 4% and 3%

Q: And the “Population Membrane Permeable-Phenotype (%)” value [2]?
A: 12% and 0%

Q: What about the “Population Mitochondria Different-Phenotype (%)” value [2] of the same compound?
A: 27% and 14%

Q: And the “Population Mitotic Cells (%)” value [2]?
A: 83% and 91%

Q: And the “Population Normal (%)” value [2]?
A: 95% and 96%

Q: And the “Population Pyknosed Nuclei (%)” value [2]?
A: 38% and 31%

Q: What about the “Total Cell Count” value [2] of the same compound?
A: 945 and 1247

Q: What about the “Population Apoptotic (%)” value [3] of the same compound?
A: 31% and 19%

Q: And the “Population Fragmented Nuclei (%)” value [3]?
A: 29% and 13%

Q: And the “Population Healthy Nuclei (%)” value [3]?
A: 22% and 49%

Q: And the “Population Hoechst High Intensity Objects (%)” value [3]?
A: 19% and 15%

Q: What about the “Population Mitochondria Different-Phenotype (%)” value [3] of the same compound?
A: 13% and 9%

Q: And the “Population Mitotic Cells (%)” value [3]?
A: 68% and 80%

Q: What about the “Population Normal (%)” value [3] of the same compound?
A: 80% and 84%

Q: What about the “Population Pyknosed Nuclei (%)” value [3] of the same compound?
A: 48% and 37%

Q: And the “Total Cell Count” value [3]?
A: 499 and 592

Q: What about the “Population Apoptotic (%)” value [4] of the same compound?
A: 13% and 7%

Q: What about the “Population Fragmented Nuclei (%)” value [4] of the same compound?
A: 3%

Q: What about the “Population Healthy Nuclei (%)” value [4] of the same compound?
A: 54% and 62%

Q: What about the “Population Hoechst High Intensity Objects (%)” value [4] of the same compound?
A: 2%

Q: And the “Population Membrane Permeable-Phenotype (%)” value [4]?
A: 10% and 0%

Q: And the “Population Mitochondria Different-Phenotype (%)” value [4]?
A: 22% and 16%

Q: And the “Population Mitotic Cells (%)” value [4]?
A: 86% and 92%

Q: What about the “Population Normal (%)” value [4] of the same compound?
A: 97%

Q: What about the “Population Pyknosed Nuclei (%)” value [4] of the same compound?
A: 41% and 33%

Q: What about the “Total Cell Count” value [4] of the same compound?
A: 964 and 1090

Q: And the “Population Apoptotic (%)” value [5]?
A: 13% and 28%

Q: And the “Population Fragmented Nuclei (%)” value [5]?
A: 15% and 27%

Q: What about the “Population Healthy Nuclei (%)” value [5] of the same compound?
A: 47% and 33%

Q: What about the “Population Hoechst High Intensity Objects (%)” value [5] of the same compound?
A: 12% and 20%

Q: What about the “Population Membrane Permeable-Phenotype (%)” value [5] of the same compound?
A: 0% and 13%

Q: And the “Population Mitotic Cells (%)” value [5]?
A: 86% and 71%

Q: What about the “Population Normal (%)” value [5] of the same compound?
A: 87% and 79%

Q: What about the “Population Pyknosed Nuclei (%)” value [5] of the same compound?
A: 36% and 38%

Q: And the “Total Cell Count” value [5]?
A: 530 and 459

Q: And the “Population Apoptotic (%)” value [6]?
A: 14% and 8%

Q: What about the “Population Fragmented Nuclei (%)” value [6] of the same compound?
A: 7% and 9%

Q: What about the “Population Healthy Nuclei (%)” value [6] of the same compound?
A: 36% and 69%

Q: What about the “Population Hoechst High Intensity Objects (%)” value [6] of the same compound?
A: 6% and 3%

Q: And the “Population Membrane Permeable-Phenotype (%)” value [6]?
A: 8%

Q: What about the “Population Mitochondria Different-Phenotype (%)” value [6] of the same compound?
A: 28%

Q: And the “Population Mitotic Cells (%)” value [6]?
A: 85% and 91%

Q: What about the “Population Normal (%)” value [6] of the same compound?
A: 93% and 96%

Q: What about the “Population Pyknosed Nuclei (%)” value [6] of the same compound?
A: 55% and 21%

Q: And the “Total Cell Count” value [6]?
A: 914 and 1303

Q: What about the “Population Apoptotic (%)” value [7] of the same compound?
A: 20% and 38%

Q: What about the “Population Fragmented Nuclei (%)” value [7] of the same compound?
A: 16% and 29%

Q: And the “Population Healthy Nuclei (%)” value [7]?
A: 45% and 26%

Q: And the “Population Hoechst High Intensity Objects (%)” value [7]?
A: 9% and 20%

Q: And the “Population Mitochondria Different-Phenotype (%)” value [7]?
A: 10% and 13%

Q: And the “Population Mitotic Cells (%)” value [7]?
A: 79% and 61%

Q: What about the “Population Normal (%)” value [7] of the same compound?
A: 90% and 79%

Q: What about the “Population Pyknosed Nuclei (%)” value [7] of the same compound?
A: 37% and 44%

Q: And the “Total Cell Count” value [7]?
A: 529 and 482

Q: And the “Population Apoptotic (%)” value [8]?
A: 11% and 5%

Q: What about the “Population Fragmented Nuclei (%)” value [8] of the same compound?
A: 3% and 6%

Q: What about the “Population Healthy Nuclei (%)” value [8] of the same compound?
A: 37% and 72%

Q: And the “Population Hoechst High Intensity Objects (%)” value [8]?
A: 3% and 2%

Q: And the “Population Membrane Permeable-Phenotype (%)” value [8]?
A: 9% and 0%

Q: What about the “Population Mitotic Cells (%)” value [8] of the same compound?
A: 88% and 94%

Q: And the “Population Normal (%)” value [8]?
A: 96% and 97%

Q: What about the “Population Pyknosed Nuclei (%)” value [8] of the same compound?
A: 58% and 21%

Q: And the “Total Cell Count” value [8]?
A: 920 and 1144
